Laboratory results as given in PubChem BioAssay.
Calls of active or inactive are those of the source.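 The calls were made as follows, unless noted: active = GFP response above 150% of the DMSO level; inconclusive = fewer than 70 events counted for a yeast strain; inactive = the rest.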

Experiments:
[1] = hit retest on RPL19A-GFP reporter strain – cell-based, S. cerevisiae, flow cytometry, cherry picks, mother/daughter gates, confirmation (AID 2270;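 active = GFP response below 50% of the DMSO control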); conditions: 3 h, at 10 µM, stronger effect = lower value, 100 = same GFP as DMSO wells
[2] = yeast TOR pathway reporter LAP4-GFP change – cell-based, cherry picks, flow cytometry, mother/daughter gates, confirmation (AID 2271;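 active = GFP response above 150% of the DMSO control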;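 also: ratio of sample to DMSO plate mean so 100% equals DMSO level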); conditions: S. cerevisiae LAP4-GFP strain, 3 h, at 10 µM, stronger effect = higher value, 100 means same as DMSO control
Procedure, shortened: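 System: Alexa 633-stained baker's yeast GFP-fusion strain / Medium: synthetic complete (SC) yeast growth medium / Doses: compound at 10 µM, single point / Times: 3 h treatment at 30 °C with rotation / Detection: HT flow cytometry, GFP fluorescence channel / Benchmarks: DMSO-only negative wells, rapamycin 400 ng/mL positive wells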

[3] = TOR pathway reporter MEP2-GFP, retest of hits – S. cerevisiae, flow cytometry GFP, cherry picks, confirmation (AID 2272;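 active = GFP response above 150% of the DMSO control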;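 also: ratio of well signal to plate DMSO mean so 100% equals DMSO level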); conditions: S. cerevisiae MEP2-GFP strain, 3 h, at 10 µM, stronger effect = higher value
[4] = yeast AGP1-GFP fluorescence change, single-dose – cell-based, flow cytometry, S. cerevisiae, cherry picks, confirmation (AID 2273);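 also: median GFP channel fluorescence over the whole cell population gate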; conditions: S. cerevisiae AGP1-GFP strain, 3 h, at 10 µM
[5] = TOR pathway CIT2 reporter hit retest – S. cerevisiae, GFP fusion, cherry picks, mother/daughter gates, confirmation (AID 2274); conditions: S. cerevisiae CIT2-GFP strain, flow cytometry, 3 h, at 10 µM, stronger effect = higher value
[6] = measured here: daughter cell gate
[7] = measured here: mother cell gate
[8] = measured here: daughter cell gate response
[9] = measured here: mother cell gate response

Row | SMILES | GFP response vs DMSO [1] | GFP response vs DMSO [1, 6] [%] | GFP response vs DMSO [1, 7] [%] | GFP response relative to DMSO [2] | GFP response relative to DMSO [2, 8] [%] | GFP response relative to DMSO [2, 9] [%] | GFP response vs DMSO [3] | GFP response, % of DMSO [4] | GFP response, % of DMSO [5] | GFP response, % of DMSO [5, 6] [%] | GFP response, % of DMSO [5, 7] [%]
1 | CCOc1ccc2nc(SCC(=O)NCC3CCCO3)c(C#N)cc2c1 (centres undefined) | 97.8% (inactive) | 95.9 | 99.2 | 99.8% (inactive) | 100 | 101 | 97.8% (inactive) | 96.3% (inactive) | 90% (inactive) | 91.5 | 88
2 | Oc1c(C(Nc2cccc(C(F)(F)F)c2)c2ccncc2)ccc2cccnc12 (centres undefined) | 105% (inactive) | 104 | 102 | 135% (inactive) | 120 | 136 | 112% (inactive) | 94% (inactive) | 99.3% (inactive) | 102 | 94.5
3 | Cc1ccc(C)c(N2CCN(C(=O)c3ccccc3Br)CC2)c1 | 105% (inactive) | 102 | 99.5 | 101% (inactive) | 101 | 100 | 109% (inactive) | 98.8% (inactive) | 106% (inactive) | 103 | 105
4 | Cc1nnc(NC(=O)c2ccc(S(=O)(=O)N3CCCCCC3)cc2)o1 | 99.4% (inactive) | 99.3 | 100 | 97% (inactive) | 97.5 | 97.3 | 101% (inactive) | 99% (inactive) | 100% (inactive) | 103 | 96.8
5 | CCOCCCNC(=O)/C(C#N)=C/c1ccc([N+](=O)[O-])o1 | 118% (inactive) | 91.2 | 87.9 | 212% (active) | 132 | 129 | 285% (active) | 122% (inactive) | 182% (active) | 114 | 110
6 | COc1cc(/C=C2/N=C(c3ccccc3)OC2=O)c(F)cc1OCc1ccccc1 | 99.1% (inactive) | 100 | 98 | 98.9% (inactive) | 102 | 98.4 | 101% (inactive) | 108% (inactive) | 106% (inactive) | 105 | 106
7 | NC(=O)CSCc1c(Cl)cccc1Cl | 101% (inactive) | 100 | 101 | 105% (inactive) | 103 | 108 | 109% (inactive) | 97.2% (inactive) | 93.9% (inactive) | 94.8 | 92.3
8 | CCCCCCc1cc2cc(-c3nnc(-c4ccccc4OC)o3)c(=O)oc2cc1O | 98.7% (inactive) | 99.3 | 98.4 | 111% (inactive) | 105 | 111 | 106% (inactive) | 99.1% (inactive) | 100% (inactive) | 101 | 98.2
9 | CN(C)c1ccc(N=Cc2nc(-c3ccccc3)oc2OC(=O)c2ccccc2)cc1 | 98.6% (inactive) | 100 | 98.5 | 105% (inactive) | 103 | 105 | 115% (inactive) | 111% (inactive) | 107% (inactive) | 103 | 107
10 | Cc1ccc(C2=NN(S(C)(=O)=O)C(c3ccc4nccnc4c3)C2)cc1 (centres undefined) | 98.6% (inactive) | 99.4 | 97.6 | 101% (inactive) | 101 | 99.3 | 100% (inactive) | 96.8% (inactive) | 101% (inactive) | 103 | 99.7
11 | O=C(Nc1ccc(F)cc1)C1CCCN(c2cnccn2)C1 (centres undefined) | 102% (inactive) | 101 | 102 | 99.5% (inactive) | 99.1 | 100 | 96.8% (inactive) | 105% (inactive) | 102% (inactive) | 99.2 | 103
12 | COc1ccc(-c2csc(Nc3ncccc3C)n2)cc1 | 95.6% (inactive) | 92.1 | 95.3 | 107% (inactive) | 104 | 109 | 98.3% (inactive) | 88.6% (inactive) | 103% (inactive) | 105 | 99.7
13 | CCCCOc1cccc(/C=C(\C#N)C(=O)NC2CC2)c1 | 93.5% (inactive) | 92.1 | 92.5 | 117% (inactive) | 114 | 116 | 113% (inactive) | 92.7% (inactive) | 99.7% (inactive) | 99.1 | 96.1
14 | CCC(Sc1nc(=O)cc(N)n1-c1ccccc1)C(=O)Nc1cc(C)on1 (centres undefined) | 98.2% (inactive) | 98.8 | 95.3 | 105% (inactive) | 105 | 96.5 | 108% (inactive) | 102% (inactive) | 109% (inactive) | 111 | 104
15 | CCCN1CCc2c(sc(NC(=S)NC(=O)c3ccccc3)c2C#N)C1 | 100% (inactive) | 99.6 | 97.8 | 116% (inactive) | 107 | 120 | 187% (active) | 102% (inactive) | 106% (inactive) | 99.2 | 108
16 | Cc1cc(NC(=O)c2cncc(Br)c2)ccc1NC(=O)c1cc2ccccc2o1 | 102% (inactive) | 100 | 104 | 90.2% (inactive) | 87.9 | 95.2 | 109% (inactive) | 95% (inactive) | 99.1% (inactive) | 98.1 | 97.7
17 | COc1cc(NC(=O)c2ccc(C)cc2)ccc1NC(=O)c1cc2ccccc2o1 | 95.4% (inactive) | 86 | 85.2 | 95.7% (inactive) | 91 | 91 | 99% (inactive) | 109% (inactive) | 100% (inactive) | 88.4 | 89.5

Row | SMILES | GFP response vs DMSO [1] | GFP response vs DMSO [1, 6] [%] | GFP response vs DMSO [1, 7] [%] | GFP response relative to DMSO [2] | GFP response relative to DMSO [2, 8] [%] | GFP response relative to DMSO [2, 9] [%] | GFP response vs DMSO [3] | GFP response, % of DMSO [4] | GFP response, % of DMSO [5] | GFP response, % of DMSO [5, 6] [%] | GFP response, % of DMSO [5, 7] [%]
18 | Cc1cccc(C(=O)Nc2ccc(O)cc2)c1 | 97.6% (inactive) | 97 | 97.3 | 100% (inactive) | 99 | 101 | 108% (inactive) | 104% (inactive) | 103% (inactive) | 101 | 104
19 | C=CCn1c(C)c(/C=C/c2cc[n+](C)cc2)c2ccccc21 | 99.6% (inactive) | 99.8 | 98.1 | 133% (inactive) | 136 | 129 | 147% (inactive) | 101% (inactive) | 141% (inactive) | 142 | 139
20 | Cc1nn(Cc2ccccc2Cl)c(C)c1C(=O)NCc1ccco1 | 99.3% (inactive) | 101 | 98.8 | 97.7% (inactive) | 101 | 98.4 | 99.3% (inactive) | 99.3% (inactive) | 98.6% (inactive) | 99.3 | 100
21 | CCOC(=O)C(=Cc1ccc(F)cc1)C(=O)OCC | 101% (inactive) | 101 | 100 | 107% (inactive) | 102 | 111 | 100% (inactive) | 96.7% (inactive) | 93.9% (inactive) | 94.8 | 92.3
22 | CC(C)Oc1ccc(C(=O)/C=C2/C(=O)Nc3ccccc32)cc1 | 88.2% (inactive) | 83.8 | 80.3 | 161% (active) | 119 | 161 | 111% (inactive) | 123% (inactive) | 110% (inactive) | 93.2 | 98.7
23 | CCOc1ccccc1N1C(=O)CC(Sc2ncccc2C(=O)O)C1=O (centres undefined) | 101% (inactive) | 99 | 102 | 106% (inactive) | 106 | 107 | 120% (inactive) | 98.5% (inactive) | 103% (inactive) | 105 | 102
24 | O=C(/C=C/c1cc(Br)ccc1O)c1ccco1 | 99.9% (inactive) | 101 | 99 | 151% (active) | 135 | 153 | 122% (inactive) | 100% (inactive) | 95% (inactive) | 98.3 | 91
25 | O=C(Nc1cccnc1)c1ccc(-c2ccc(Cl)cc2)o1 | 97.2% (inactive) | 93.9 | 97.7 | 101% (inactive) | 100 | 103 | 97.8% (inactive) | 94.1% (inactive) | 100% (inactive) | 98.1 | 99.8
26 | Cc1ccc(C2=NN(S(C)(=O)=O)C(c3ccc4c(c3)OCO4)C2)cc1 (centres undefined) | 101% (inactive) | 99.6 | 102 | 116% (inactive) | 115 | 115 | 141% (inactive) | 103% (inactive) | 129% (inactive) | 130 | 119
27 | COc1ccc(/C=C/C(=O)c2c(O)cc(C)oc2=O)c(OC)c1 | 104% (inactive) | 101 | 103 | 102% (inactive) | 101 | 103 | 103% (inactive) | 100% (inactive) | 95.9% (inactive) | 95.6 | 90.7
28 | Cc1cccc(OCCCSc2nc3ccc(C)cc3[nH]2)c1 | 92% (inactive) | 89.2 | 92.2 | 124% (inactive) | 115 | 127 | 94.7% (inactive) | 91.6% (inactive) | 79.9% (inactive) | 77.5 | 82.1
29 | Cc1noc2ncnc(Sc3ccccc3Cl)c12 | 106% (inactive) | 104 | 105 | 112% (inactive) | 111 | 112 | 109% (inactive) | 101% (inactive) | 116% (inactive) | 113 | 114
30 | Cc1cc(C)nc(/N=c2/ssnc2Cl)c1 | 88.7% (inactive) | 87.3 | 86.4 | 142% (inactive) | 131 | 143 | 107% (inactive) | 111% (inactive) | 124% (inactive) | 110 | 116
31 | Cc1csc(Nc2ccccc2C(F)(F)F)n1 | 96.2% (inactive) | 94.2 | 95.9 | 105% (inactive) | 104 | 108 | 101% (inactive) | 94.3% (inactive) | 97.2% (inactive) | 97.6 | 94.9
32 | O=C(NC(c1ccccc1)C(Cl)Cl)c1ccccc1 (centres undefined) | 94.7% (inactive) | 98.4 | 92.9 | 97.7% (inactive) | 104 | 93.4 | 128% (inactive) | 125% (inactive) | 107% (inactive) | 108 | 106
33 | Cc1cc(NC(c2ccc(Cl)cc2)c2ccc3cccnc3c2O)no1 (centres undefined) | 97.8% (inactive) | 97.4 | 97.6 | 108% (inactive) | 104 | 113 | 100% (inactive) | 94.5% (inactive) | 98.3% (inactive) | 99.1 | 98.5
34 | Cc1ccc(NN2C(=O)C=C(c3ccc(Cl)cc3)C2=O)cc1 | 83.9% (inactive) | 87.1 | 74.3 | 289% (active) | 117 | 280 | 111% (inactive) | 91.3% (inactive) | 96.9% (inactive) | 91.7 | 83.1
